What was measured:
Details in all cases: stereoisomer not certain
UniProt Q8VGC6 = target: T1, UniProt Q8VGC6
T1 sequence (whole entry): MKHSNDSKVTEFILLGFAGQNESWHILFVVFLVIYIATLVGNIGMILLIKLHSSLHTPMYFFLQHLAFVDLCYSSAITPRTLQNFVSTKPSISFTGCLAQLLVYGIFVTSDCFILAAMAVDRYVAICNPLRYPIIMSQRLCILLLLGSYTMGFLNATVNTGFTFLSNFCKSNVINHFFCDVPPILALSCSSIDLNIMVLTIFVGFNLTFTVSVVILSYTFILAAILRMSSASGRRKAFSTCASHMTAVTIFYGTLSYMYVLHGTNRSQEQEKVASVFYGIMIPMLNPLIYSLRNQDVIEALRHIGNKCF
How it was run: (§1)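 Each entry records the cell line, G-protein, co-transfected protein and tags used. Methods varied with the source, often transient luciferase assays in mammalian cell lines. A receptor–molecule pair is called responsive (active) if the original authors judged its signal statistically different from baseline and non-responsive (inactive) otherwise.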

UniProt Q8VGD7 = target: T2, UniProt Q8VGD7
T2 sequence (whole entry): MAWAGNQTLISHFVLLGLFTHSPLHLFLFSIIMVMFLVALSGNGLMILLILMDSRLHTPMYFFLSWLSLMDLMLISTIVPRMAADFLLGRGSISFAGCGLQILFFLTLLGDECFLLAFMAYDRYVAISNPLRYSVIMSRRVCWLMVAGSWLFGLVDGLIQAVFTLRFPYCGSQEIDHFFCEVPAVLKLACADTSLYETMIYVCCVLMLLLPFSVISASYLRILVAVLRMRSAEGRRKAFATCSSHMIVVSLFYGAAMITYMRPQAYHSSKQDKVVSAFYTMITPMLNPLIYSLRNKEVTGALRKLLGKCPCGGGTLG
How it was run: as §1

UniProt Q8VGH1 = target: T3, UniProt Q8VGH1
T3 sequence (whole entry): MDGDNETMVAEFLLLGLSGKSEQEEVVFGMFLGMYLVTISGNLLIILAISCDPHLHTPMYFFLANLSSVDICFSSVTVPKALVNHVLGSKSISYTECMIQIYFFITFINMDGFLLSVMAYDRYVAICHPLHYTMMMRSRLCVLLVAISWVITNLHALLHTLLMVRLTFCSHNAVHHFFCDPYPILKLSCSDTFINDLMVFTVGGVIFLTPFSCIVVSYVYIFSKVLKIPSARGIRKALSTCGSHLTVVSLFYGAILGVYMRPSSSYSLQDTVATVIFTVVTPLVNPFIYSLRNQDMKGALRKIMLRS
How it was run: as §1

UniProt Q8VGJ1 = target: T4, UniProt Q8VGJ1
T4 sequence (whole entry): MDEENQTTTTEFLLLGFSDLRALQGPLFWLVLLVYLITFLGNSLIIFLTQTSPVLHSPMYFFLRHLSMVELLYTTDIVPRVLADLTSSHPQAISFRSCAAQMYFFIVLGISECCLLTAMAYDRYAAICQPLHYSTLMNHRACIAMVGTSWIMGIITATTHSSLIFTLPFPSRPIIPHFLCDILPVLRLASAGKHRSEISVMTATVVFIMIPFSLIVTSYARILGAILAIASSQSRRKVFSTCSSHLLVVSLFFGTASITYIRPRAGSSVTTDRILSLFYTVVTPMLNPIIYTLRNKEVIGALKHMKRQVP
How it was run: as §1

UniProt Q8VGJ3 = target: T5, UniProt Q8VGJ3
T5 sequence (whole entry): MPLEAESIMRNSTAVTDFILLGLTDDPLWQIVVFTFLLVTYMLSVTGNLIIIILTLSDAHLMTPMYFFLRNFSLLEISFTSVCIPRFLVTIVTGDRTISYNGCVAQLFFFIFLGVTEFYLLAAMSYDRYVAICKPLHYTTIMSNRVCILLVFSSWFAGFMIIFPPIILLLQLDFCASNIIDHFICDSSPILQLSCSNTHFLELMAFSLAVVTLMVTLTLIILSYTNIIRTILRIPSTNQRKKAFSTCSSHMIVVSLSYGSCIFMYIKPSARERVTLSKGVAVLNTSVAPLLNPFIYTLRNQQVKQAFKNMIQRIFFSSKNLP
How it was run: as §1

UniProt Q8VGJ5 = target: T6, UniProt Q8VGJ5
T6 sequence (whole entry): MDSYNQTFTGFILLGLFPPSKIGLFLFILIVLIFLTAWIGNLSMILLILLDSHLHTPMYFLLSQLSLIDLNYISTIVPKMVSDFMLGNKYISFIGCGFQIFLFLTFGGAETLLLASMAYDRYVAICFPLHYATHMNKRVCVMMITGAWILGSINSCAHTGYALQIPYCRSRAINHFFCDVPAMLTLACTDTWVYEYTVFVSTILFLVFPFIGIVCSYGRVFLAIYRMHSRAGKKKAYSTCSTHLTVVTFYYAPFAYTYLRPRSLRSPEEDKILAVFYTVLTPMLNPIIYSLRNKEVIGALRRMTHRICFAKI
How it was run: as §1

UniProt Q8VGL0 = target: T7, UniProt Q8VGL0
T7 sequence (whole entry): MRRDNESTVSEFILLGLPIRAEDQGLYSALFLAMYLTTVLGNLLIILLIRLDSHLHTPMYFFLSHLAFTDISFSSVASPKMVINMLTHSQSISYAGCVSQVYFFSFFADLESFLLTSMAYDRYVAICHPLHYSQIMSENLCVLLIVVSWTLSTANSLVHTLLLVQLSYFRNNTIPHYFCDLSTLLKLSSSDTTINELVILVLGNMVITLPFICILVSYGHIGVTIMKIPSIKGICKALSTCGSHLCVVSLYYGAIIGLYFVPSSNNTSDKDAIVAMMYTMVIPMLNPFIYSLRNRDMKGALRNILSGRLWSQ
How it was run: as §1

UniProt Q8VGL7 = target: T8, UniProt Q8VGL7
T8 sequence (whole entry): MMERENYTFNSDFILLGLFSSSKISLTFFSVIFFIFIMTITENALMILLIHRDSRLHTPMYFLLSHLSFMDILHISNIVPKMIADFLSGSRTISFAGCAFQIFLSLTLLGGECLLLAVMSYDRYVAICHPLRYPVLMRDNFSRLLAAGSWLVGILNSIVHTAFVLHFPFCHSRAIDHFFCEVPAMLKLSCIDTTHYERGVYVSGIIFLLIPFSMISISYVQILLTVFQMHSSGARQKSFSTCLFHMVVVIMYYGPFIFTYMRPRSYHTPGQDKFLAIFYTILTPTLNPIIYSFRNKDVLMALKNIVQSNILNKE
How it was run: as §1

UniProt Q8VGM2 = target: T9, UniProt Q8VGM2
T9 sequence (whole entry): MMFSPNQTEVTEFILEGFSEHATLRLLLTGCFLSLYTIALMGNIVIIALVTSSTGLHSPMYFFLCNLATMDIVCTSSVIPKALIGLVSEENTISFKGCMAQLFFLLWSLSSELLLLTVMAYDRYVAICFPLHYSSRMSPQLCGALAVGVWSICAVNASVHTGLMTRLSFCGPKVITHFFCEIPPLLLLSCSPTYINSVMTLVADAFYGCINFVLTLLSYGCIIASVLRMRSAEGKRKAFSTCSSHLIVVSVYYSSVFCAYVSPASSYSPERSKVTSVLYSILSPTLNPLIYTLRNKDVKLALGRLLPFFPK
How it was run: as §1

UniProt Q8VGP6 = target: T10, UniProt Q8VGP6
T10 sequence (whole entry): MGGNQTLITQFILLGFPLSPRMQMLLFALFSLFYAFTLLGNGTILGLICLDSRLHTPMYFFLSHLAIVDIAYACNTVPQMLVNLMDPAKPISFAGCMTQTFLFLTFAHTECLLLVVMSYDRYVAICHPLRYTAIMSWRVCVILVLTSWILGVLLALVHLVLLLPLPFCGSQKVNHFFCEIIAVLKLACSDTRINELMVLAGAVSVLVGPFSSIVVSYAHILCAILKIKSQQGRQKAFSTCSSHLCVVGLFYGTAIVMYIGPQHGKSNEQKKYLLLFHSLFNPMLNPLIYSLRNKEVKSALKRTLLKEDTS
How it was run: as §1

UniProt Q8VGQ3 = target: T11, UniProt Q8VGQ3
T11 sequence (whole entry): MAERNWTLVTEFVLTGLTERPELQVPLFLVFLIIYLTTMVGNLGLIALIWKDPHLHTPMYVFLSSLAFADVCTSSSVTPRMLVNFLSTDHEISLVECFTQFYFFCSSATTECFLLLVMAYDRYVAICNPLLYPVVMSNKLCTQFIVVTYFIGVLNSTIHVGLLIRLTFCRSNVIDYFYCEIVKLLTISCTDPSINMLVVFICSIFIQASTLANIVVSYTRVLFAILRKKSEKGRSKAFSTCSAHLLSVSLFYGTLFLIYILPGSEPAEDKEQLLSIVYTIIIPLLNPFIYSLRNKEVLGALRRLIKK
How it was run: as §1

UniProt Q8VGT4 = target: T12, UniProt Q8VGT4
T12 sequence (whole entry): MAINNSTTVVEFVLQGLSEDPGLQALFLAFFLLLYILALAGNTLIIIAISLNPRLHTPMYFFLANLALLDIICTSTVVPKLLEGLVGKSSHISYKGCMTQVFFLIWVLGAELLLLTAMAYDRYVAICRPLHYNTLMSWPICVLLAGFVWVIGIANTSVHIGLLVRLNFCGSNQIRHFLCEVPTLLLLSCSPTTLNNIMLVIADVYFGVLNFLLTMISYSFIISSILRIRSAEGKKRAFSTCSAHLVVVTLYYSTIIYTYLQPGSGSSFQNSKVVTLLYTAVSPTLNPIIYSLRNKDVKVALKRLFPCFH
How it was run: as §1

UniProt Q8VGU3 = target: T13, UniProt Q8VGU3
T13 sequence (whole entry): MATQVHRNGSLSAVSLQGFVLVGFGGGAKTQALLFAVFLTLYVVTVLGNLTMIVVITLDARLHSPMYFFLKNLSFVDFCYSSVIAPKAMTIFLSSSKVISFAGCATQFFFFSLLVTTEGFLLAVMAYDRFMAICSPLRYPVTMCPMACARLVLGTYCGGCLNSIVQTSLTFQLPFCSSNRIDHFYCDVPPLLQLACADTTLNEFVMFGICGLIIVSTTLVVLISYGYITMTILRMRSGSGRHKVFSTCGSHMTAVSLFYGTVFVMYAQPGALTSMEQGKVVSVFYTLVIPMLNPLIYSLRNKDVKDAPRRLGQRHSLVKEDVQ
How it was run: as §1

UniProt Q8VGV1 = target: T14, UniProt Q8VGV1
T14 sequence (whole entry): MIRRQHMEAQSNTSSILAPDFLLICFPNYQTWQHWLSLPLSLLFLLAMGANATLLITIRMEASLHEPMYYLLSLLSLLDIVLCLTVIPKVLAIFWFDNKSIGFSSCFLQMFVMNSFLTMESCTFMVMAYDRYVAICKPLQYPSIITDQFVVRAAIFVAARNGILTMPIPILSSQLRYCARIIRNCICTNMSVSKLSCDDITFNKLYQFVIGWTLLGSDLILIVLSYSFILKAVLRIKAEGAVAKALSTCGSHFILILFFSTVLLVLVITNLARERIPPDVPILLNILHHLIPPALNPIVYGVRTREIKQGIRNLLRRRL
How it was run: as §1

UniProt Q8VGV7 = target: T15, UniProt Q8VGV7
T15 sequence (whole entry): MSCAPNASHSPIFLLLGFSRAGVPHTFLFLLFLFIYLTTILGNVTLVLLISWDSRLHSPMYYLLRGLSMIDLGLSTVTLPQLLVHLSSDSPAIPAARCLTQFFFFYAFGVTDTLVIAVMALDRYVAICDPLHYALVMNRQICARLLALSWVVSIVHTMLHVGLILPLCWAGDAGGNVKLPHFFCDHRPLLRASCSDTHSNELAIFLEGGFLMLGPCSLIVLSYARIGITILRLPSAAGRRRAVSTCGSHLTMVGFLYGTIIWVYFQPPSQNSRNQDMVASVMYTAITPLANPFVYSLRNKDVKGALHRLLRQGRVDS
How it was run: as §1

UniProt Q8VGX3 = target: T16, UniProt Q8VGX3
T16 sequence (whole entry): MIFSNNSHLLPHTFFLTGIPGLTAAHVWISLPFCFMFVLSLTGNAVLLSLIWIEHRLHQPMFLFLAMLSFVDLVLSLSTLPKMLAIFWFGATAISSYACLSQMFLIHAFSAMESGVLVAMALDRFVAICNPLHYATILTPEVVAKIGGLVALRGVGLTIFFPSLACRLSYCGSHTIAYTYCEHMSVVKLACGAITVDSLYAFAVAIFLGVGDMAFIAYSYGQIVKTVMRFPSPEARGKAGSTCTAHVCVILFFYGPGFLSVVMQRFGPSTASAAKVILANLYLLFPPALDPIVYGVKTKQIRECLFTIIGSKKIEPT
How it was run: as §1

UniProt Q8VGX5 = target: T17, UniProt Q8VGX5
T17 sequence (whole entry): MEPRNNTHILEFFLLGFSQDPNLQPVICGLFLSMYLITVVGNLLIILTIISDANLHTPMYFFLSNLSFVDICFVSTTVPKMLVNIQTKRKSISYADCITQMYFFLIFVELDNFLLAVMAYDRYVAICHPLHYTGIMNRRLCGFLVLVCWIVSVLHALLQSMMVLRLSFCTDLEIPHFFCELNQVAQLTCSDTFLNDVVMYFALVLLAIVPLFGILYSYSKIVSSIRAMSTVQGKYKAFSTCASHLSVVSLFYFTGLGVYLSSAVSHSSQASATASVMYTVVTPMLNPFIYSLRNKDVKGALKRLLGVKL
How it was run: as §1

UniProt Q8VGW5 = target: T18, UniProt Q8VGW5
T18 sequence (whole entry): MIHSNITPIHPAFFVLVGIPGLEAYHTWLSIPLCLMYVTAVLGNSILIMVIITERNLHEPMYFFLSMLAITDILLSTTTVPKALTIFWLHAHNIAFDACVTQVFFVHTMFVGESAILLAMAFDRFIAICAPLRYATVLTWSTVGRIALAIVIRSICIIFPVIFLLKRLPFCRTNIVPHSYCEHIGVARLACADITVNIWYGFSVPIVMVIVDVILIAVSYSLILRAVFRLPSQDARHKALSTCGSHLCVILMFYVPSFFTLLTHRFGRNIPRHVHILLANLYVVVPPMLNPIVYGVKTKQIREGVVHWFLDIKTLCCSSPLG
How it was run: as §1

Measured: odorant receptor agonist call

CCCCCOC(=O)CCCCC
not listed: UniProt Q8VGW5
inactive: all other assays above

CCCCCCC(=O)[O-].[H+]
not listed: UniProt Q8VGJ3 | UniProt Q8VGU3 | UniProt Q8VGV7 | UniProt Q8VGX3
inactive: all other assays above
